# ChEMBL document CHEMBL1629572 (Antimicrob Agents Chemother, 2009)
# How the values were obtained:
# [1] = biological target: T1, Neuraminidase (Influenza A virus, UniProt B4URF0); test: Inhibition of Influenza A virus (A/Saitama/78/2003(H1N1)) neuraminidase after 30 mins by fluorescence analysis
# [2] = biological target: T1, Neuraminidase; test: Inhibition of Influenza A virus (A/Okinawa/42/2004(H1N1)) neuraminidase after 30 mins by fluorescence analysis
# [3] = biological target: T1, Neuraminidase; test: Inhibition of Influenza A virus (A/Aichi/169/2005(H1N1)) neuraminidase after 30 mins by fluorescence analysis
# [4] = biological target: T1, Neuraminidase; test: Inhibition of Influenza A virus (A/Yamagata/83/2006(H1N1)) neuraminidase after 30 mins by fluorescence analysis
# [5] = biological target: T1, Neuraminidase; test: Inhibition of Influenza A virus (A/Singapore/1/1957(H2N2)) neuraminidase after 30 mins by fluorescence analysis
# [6] = biological target: T1, Neuraminidase; test: Inhibition of Influenza A virus (A/California/07/2004(H3N2)) neuraminidase after 30 mins by fluorescence analysis
# [7] = biological target: T1, Neuraminidase; test: Inhibition of Influenza A virus (A/Wisconsin/67/2005(H3N2)) neuraminidase after 30 mins by fluorescence analysis
# [8] = biological target: T1, Neuraminidase; test: Inhibition of Influenza A virus (A/Shiga/5/2002(H3N2)) neuraminidase after 30 mins by fluorescence analysis
# [9] = biological target: T1, Neuraminidase; test: Inhibition of Influenza A virus (A/Yamagata/2/2002(H3N2)) neuraminidase after 30 mins by fluorescence analysis
# [10] = biological target: T1, Neuraminidase; test: Inhibition of Influenza A virus (A/Saitama/80/2003(H3N2)) neuraminidase after 30 mins by fluorescence analysis
# [11] = biological target: T1, Neuraminidase; test: Inhibition of Influenza A virus (A/Saitama/07/2006(H3N2)) neuraminidase after 30 mins by fluorescence analysis
# [12] = Inhibition of Influenza B virus (B/Malaysia/2506/2004(Victoria)) neuraminidase after 30 mins by fluorescence analysis
# In short: (§1)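 Virus NA source was mixed with compound in 32.5 mM MES-NaOH pH 6.5 with 4 mM CaCl2 and preincubated 10 min at room temperature. Reaction ran 30 min at room temperature with 100 μM (final) 4-MU-NANA. Fluorescence was read at ex 360/em 460 nm, in triplicate. IC50 came from linear regression of residual activity against log concentration, using concentrations giving 10–90% residual activity.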
# [13] = Inhibition of Influenza B virus (B/Aichi/3/2006(Victoria)) neuraminidase after 30 mins by fluorescence analysis; in short: as §1
# [14] = Inhibition of Influenza B virus (B/Shanghai/361/2002(Yamagata)) neuraminidase after 30 mins by fluorescence analysis; in short: as §1
# [15] = Inhibition of Influenza B virus (B/Yamagata/85/2004(Yamagata)) neuraminidase after 30 mins by fluorescence analysis; in short: as §1
# [16] = Inhibition of Influenza B virus (B/Aichi/186/2005(Yamagata)) neuraminidase after 30 mins by fluorescence analysis; in short: as §1
# [17] = Inhibition of Influenza B virus (B/Saitama/01/2005(Yamagata)) neuraminidase after 30 mins by fluorescence analysis; in short: as §1
# [18] = Inhibition of Influenza B virus (B/Sapporo/29/2005(Yamagata)) neuraminidase after 30 mins by fluorescence analysis; in short: as §1
# [19] = Inhibition of Influenza B virus (B/Yamagata/1/2005(Yamagata)) neuraminidase after 30 mins by fluorescence analysis; in short: as §1
# T1 sequence (B4URF0 whole entry): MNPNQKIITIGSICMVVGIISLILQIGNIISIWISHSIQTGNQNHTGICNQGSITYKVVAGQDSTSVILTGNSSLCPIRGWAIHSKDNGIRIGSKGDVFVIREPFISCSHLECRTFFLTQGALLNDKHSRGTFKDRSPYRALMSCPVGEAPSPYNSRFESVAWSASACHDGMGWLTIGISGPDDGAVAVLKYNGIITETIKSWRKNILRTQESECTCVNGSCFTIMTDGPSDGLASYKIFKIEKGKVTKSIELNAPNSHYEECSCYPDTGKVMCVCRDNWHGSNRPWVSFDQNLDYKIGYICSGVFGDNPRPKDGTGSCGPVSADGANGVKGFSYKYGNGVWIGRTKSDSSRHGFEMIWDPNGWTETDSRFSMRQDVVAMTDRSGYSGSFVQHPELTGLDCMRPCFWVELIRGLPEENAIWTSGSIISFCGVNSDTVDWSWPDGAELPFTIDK
smiles,measurement,setting,value
CCCCCCCC(=O)OC[C@@H](O)[C@@H](OC)[C@@H]1OC(C(=O)O)=C[C@H](NC(=N)N)[C@H]1NC(C)=O [LANINAMIVIR OCTANOATE],IC50,[1],940 nM
same,IC50,[2],631 nM
same,IC50,[3],664 nM
same,IC50,[4],733 nM
same,IC50,[5],128 nM
same,IC50,[6],135 nM
same,IC50,[7],187 nM
same,IC50,[8],64.2 nM
same,IC50,[9],46.6 nM
same,IC50,[10],39.2 nM
same,IC50,[11],63.3 nM
same,IC50,[12],11100 nM
same,IC50,[13],13800 nM
same,IC50,[14],6660 nM
same,IC50,[15],7190 nM
same,IC50,[16],3550 nM
same,IC50,[17],3610 nM
same,IC50,[18],3600 nM
same,IC50,[19],3630 nM
